Assay results from PMC3741069 (Biochemistry, 2013).
Positions count from the first letter of the chain named.

Assays:
Experiment in all cases: spectral perturbation titration
Format in all cases: binding
[1] = molecular target: T1, nitrate reductase (NarB) (Synechococcus elongatus, UniProt P39458)
T1 sequence (P39458 15-729): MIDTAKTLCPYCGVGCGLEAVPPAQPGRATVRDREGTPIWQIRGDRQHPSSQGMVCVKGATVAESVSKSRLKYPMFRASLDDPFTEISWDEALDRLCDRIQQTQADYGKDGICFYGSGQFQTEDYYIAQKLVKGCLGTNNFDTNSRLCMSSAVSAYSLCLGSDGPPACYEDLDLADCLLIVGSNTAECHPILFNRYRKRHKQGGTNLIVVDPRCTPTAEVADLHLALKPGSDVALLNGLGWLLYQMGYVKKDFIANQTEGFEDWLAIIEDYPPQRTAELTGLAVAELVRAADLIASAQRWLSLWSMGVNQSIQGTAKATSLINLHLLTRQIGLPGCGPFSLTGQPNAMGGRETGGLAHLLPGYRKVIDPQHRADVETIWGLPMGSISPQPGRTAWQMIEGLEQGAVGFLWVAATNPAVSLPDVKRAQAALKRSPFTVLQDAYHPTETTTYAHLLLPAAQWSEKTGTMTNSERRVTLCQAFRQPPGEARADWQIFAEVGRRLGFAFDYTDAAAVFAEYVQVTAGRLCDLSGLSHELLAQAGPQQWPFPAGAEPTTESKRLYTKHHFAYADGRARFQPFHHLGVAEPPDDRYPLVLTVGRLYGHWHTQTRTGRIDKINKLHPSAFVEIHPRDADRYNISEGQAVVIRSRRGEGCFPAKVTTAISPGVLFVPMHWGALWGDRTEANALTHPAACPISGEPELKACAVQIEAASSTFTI
Summary of the method: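 Recombinant wild-type Synechococcus sp. PCC 7942 NarB had its first 14 residues deleted and a C-terminal His6 tag. It was expressed in E. coli DH5a with 100 μM molybdate and purified by Co affinity, DEAE and gel filtration. Oxidized enzyme was titrated with ferredoxin (read at 420 minus 600 nm) or nitrate (read at 400 minus 470 nm; change at saturating nitrate taken as 100% complex). Kd came from a single binding isotherm fit.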

[2] = molecular target: T2, nitrate reductase (NarB) (Synechococcus elongatus, UniProt P39458, K72Q)
T2 sequence (P39458 15-729 K72Q): T1 sequence (P39458 15-729) with K58Q
Summary of the method: (§1)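 Single-residue NarB variants were made by site-directed mutagenesis and expressed and purified as for wild type (His6, Co affinity, DEAE, gel filtration). Complex formation with ferredoxin or nitrate was followed by difference absorbance at variant-specific wavelength pairs chosen for signal:noise. The change at saturating nitrate was taken as 100% complex. Kd came from fitting perturbation magnitude against ligand concentration to a single binding isotherm.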

[3] = molecular target: T3, nitrate reductase (NarB) (Synechococcus elongatus, UniProt P39458, K144R)
T3 sequence (P39458 15-729 K144R): T1 sequence (P39458 15-729) with K130R
Summary of the method: as §1

Structure (SMILES): O=[N+]([O-])O [nitrate]
- Kd [1]: 1 ± 0.3 µM
- Kd [2]: 8 ± 2.3 µM
- Kd [3]: 13.4 ± 3 µM
